From PubChem BioAssay
The list is not random: actives were taken first. Their share in the collection is about 1.7%.
Scp-1 inhibitor: blocks human Scp-1 phosphatase activity | Q9GZU7 | Recombinant Scp1, phosphopeptide, malachite green phosphate absorbance | inhibition, % at 20 µM | actives 0.88% (n = 340,000) | AID 493091;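 active = inhibition above about 50% at 20 µM, limit read from the data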
Target sequence (Q9GZU7 76-261 limits assumed): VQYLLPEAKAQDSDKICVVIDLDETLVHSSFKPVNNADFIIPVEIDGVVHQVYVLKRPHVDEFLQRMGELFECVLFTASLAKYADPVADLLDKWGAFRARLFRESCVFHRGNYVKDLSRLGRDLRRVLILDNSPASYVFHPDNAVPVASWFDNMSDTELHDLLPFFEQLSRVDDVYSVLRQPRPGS
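Test system – truncated SCP-1 phosphatase (76-261aa) · Reagent – Phosphorylated 17-residue peptide substrate · Incubation – 45 min room-temperature reaction, 5 min colour, 30 min stabiliser · Detection – colorimetric phosphate reagent with accelerator and stabiliser, absorbance at 630 nm · Measure – % inhibition at 20 µM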
SUMO1 PPI mod: modulators of human SUMO1-mediated protein-protein interactions. P63165. SUMO1 binding to a labelled peptide, TR-FRET, 1 h. inhibition, % at 20 µM. actives 0.33% (n = 360,000); in the data active = inhibition above about 37%
Target sequence (P63165 whole entry, looked up): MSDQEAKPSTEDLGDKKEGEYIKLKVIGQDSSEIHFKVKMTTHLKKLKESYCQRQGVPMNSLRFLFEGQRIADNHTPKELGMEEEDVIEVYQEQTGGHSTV
DNMT1 block: inhibitors of human DNMT1. DNMT1 molecular beacon, Hinp1I cleavage, fluorescence. inhibition (reported as % activation of signal), % at 10 µM. actives 0.83% (n = 360,000). AID 588458; in the data active = inhibition above about 50%
STEP inh: inhibitors of human striatal-enriched phosphatase STEP. AID 588621. recombinant STEP, OMFP fluorogenic substrate, fluorescence. actives 0.25% (n = 360,000). P54829. inhibition, % at 20 µM;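 active = inhibition at 20 µM, scaled per plate between control wells, above about 37%, limit read from the data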
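material = STEP tyrosine phosphatase | reagent = fluorogenic phosphatase substrate OMFP at 25 µM final | doses = single compound dose of 20 µM, 1% DMSO final | schedule = 20 min reaction, room temperature, in the dark | measured by = fluorescence, 480/540 nm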
LMPTP block: LMPTP (human) inhibition; P24666; recombinant LMPTP-A, OMFP fluorogenic substrate, fluorescence intensity; inhibition, % at 20 µM; actives 0.22% (n = 360,000);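 active = compounds that cut the enzyme signal by at least half of the control window in the single-dose screen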
Target sequence (P24666 whole entry, looked up): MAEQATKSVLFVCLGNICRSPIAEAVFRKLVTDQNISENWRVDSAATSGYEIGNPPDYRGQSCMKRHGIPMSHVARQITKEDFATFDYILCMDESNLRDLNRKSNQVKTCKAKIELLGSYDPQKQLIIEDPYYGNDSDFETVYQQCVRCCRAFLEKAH
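Assay system: LMPTP-A enzyme. Input: 0.625 nM LMPTP-A final. Probe or stimulus: 400 µM OMFP. Compound dosing: single 20 µM dose. Schedule: 50 min dark incubation at room temperature. Detection: fluorescence intensity of OMFP turnover product. Read-out: percent inhibition versus substrate-only and uninhibited controls. Benchmarks: no-enzyme low control, uninhibited high control.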
Scp1 confirm: confirmation of human Scp-1 phosphatase inhibitors. shares compounds with Scp-1 inhibitor. recombinant SCP-1 catalytic domain, phosphate release, malachite green absorbance. inhibition, % at 20 µM. actives 61% (n = 2,500). AID 540281
Scp-1 MG ctr: interferes with malachite green readout, flagging false Scp-1 hits; 2,500 tested, under 10 active; apparent inhibition (interference), % at 20 µM; shares compounds with Scp-1 inhibitor; AID 540313; Colorimetric interference counterscreen, malachite green absorbance 630 nm;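 also: compounds added after enzyme reaction finished so only phosphate colour detection is probed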
Scp-1 Tm shift: binds human Scp-1, shifting its melting temperature. actives 25% (n = 1,500). Recombinant SCP1, Sypro Orange thermal shift Tm. AID 540329. shares compounds with Scp-1 inhibitor. thermal shift relative to vanadate control, % at 40 µM;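 active = substances whose mean melting-temperature shift, as a percentage of the reference inhibitor's shift, reaches about 5.3%, limit read from the data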
DNMT1 interf DR: shows spectral interference in the DNMT1 beacon assay. shares compounds with DNMT1 block. molecular beacon fluorescence, spectral interference counter-screen. IC50, µM. 200 tested, under 10 active; call rule not given here
DNMT1 confirm: confirmation of human DNMT1 inhibitors. inhibition, % at 10 µM. DNMT1 molecular beacon HinP1I cleavage, fluorescence. actives 8% (n = 2,300). AID 602385. shares compounds with DNMT1 block;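 active = average inhibition of at least 30% in the single-concentration confirmation test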
Beacon interf: counter-screen for DNMT1 inhibitors: spectral interference. shares compounds with DNMT1 block. DNMT1 molecular beacon spectral interference counterscreen, fluorescence 485/520. activation (fluorescence interference), % at 10 µM. actives 1% (n = 2,300);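 active = activation of at least 30% at 10 µM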;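 also: DNMT1 catalytic domain with a HinP1I cleavage step and a FAM/dabcyl DNA beacon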
Each line names hits and unclear results; the compound was inactive in the other large screens (follow-up assays come after a bar, where shown).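 The calls were made as follows, unless noted: active = inhibition of at least 30% at 20 µM; inactive = the rest.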

Cc1ccc(S(=O)(=O)/N=C2/NC(=O)/C(=C/c3ccc(Br)o3)S2)cc1	Scp-1 inhibitor 56, DNMT1 block 85 | Scp1 confirm 54 | Scp-1 MG ctr inactive | Scp-1 Tm shift 14 | DNMT1 confirm inactive | Beacon interf inactive
CC(=O)c1ccc(S(=O)(=O)N2CCN(C(=O)c3cccc(S(=O)(=O)N4CC(C)OC(C)C4)c3)CC2)cc1 (centres undefined)	none
O=C(CSc1cccc[n+]1[O-])Nc1cc2c(cc1Cl)C(=O)c1ccccc1C2=O	Scp-1 inhibitor 84.9, SUMO1 PPI mod 41.1, DNMT1 block 92.1, STEP inh 48.6, LMPTP block 50.1 | Scp1 confirm inactive | Scp-1 MG ctr inactive | DNMT1 confirm inactive | Beacon interf inactive
CC(=O)N1CCN(S(=O)(=O)c2cccc(C(=O)N3CCN(S(=O)(=O)c4c(C)c(C)cc(C)c4C)CC3)c2)CC1	none (no result: Scp-1 inhibitor)
O=C(NC1CC2CCCC(C1)N2C(=O)Nc1ccccc1F)C1CC1 (centres undefined)	none
CC1(C)CC(CCC(=O)NC(=S)Nc2ccccc2Cl)C(=O)O1 (centres undefined)	none | Scp1 confirm inactive | Scp-1 MG ctr inactive
Cc1c2cnn(CC(=O)Nc3c(F)c(F)cc(F)c3F)c(=O)c2c(C)n1Cc1ccccc1F	Scp-1 inhibitor 69, DNMT1 block 91 | Scp1 confirm 77 | Scp-1 MG ctr inactive | Scp-1 Tm shift 7.2 | DNMT1 interf DR inactive | DNMT1 confirm inactive | Beacon interf inactive
Brc1cnc2nc(SCc3nc4ccccc4[nH]3)[nH]c2c1	none
COc1ccc(S(=O)(=O)N2CCN(C/C=C/c3ccccc3)CC2)cc1F	none
CC1(C(=O)NCc2cccc3ccccc23)CCN1Cc1ccc(OC(F)(F)F)cc1 (centres undefined)	none (no result: Scp-1 inhibitor)
Nc1[nH]c(C(=O)c2ccccc2)c(-c2ccccc2C(F)(F)F)c1C(=O)NCc1cccc2ccccc12	none (no result: Scp-1 inhibitor, DNMT1 block, STEP inh)
COC(=O)Cn1c(=O)c2c(n(Cc3ccccc3)c1=O)N/C(=C/c1ccc(Br)cc1)C2=O	Scp-1 inhibitor 107.2 | Scp1 confirm 56.5 | Scp-1 MG ctr inactive | Scp-1 Tm shift 11.9
Cn1c(NC(=O)/C=C/c2ccccc2)cc(=O)n(C)c1=O	none | Scp1 confirm inactive | Scp-1 MG ctr inactive
COc1ccc(N=C2NC(=O)/C(=C/C=C/c3ccccc3)S2)cc1	none
CCCn1c(=O)c2sccc2n2c(CCCC(=O)NCc3ccco3)nnc12	Scp-1 inhibitor 69, DNMT1 block 77 | Scp1 confirm 54 | Scp-1 MG ctr inactive | Scp-1 Tm shift inactive | DNMT1 confirm inactive | Beacon interf inactive
O=C(COc1cccnc1[N+](=O)[O-])Nc1ncc(Cl)cc1Cl	Scp-1 inhibitor 62.2, DNMT1 block 82.7 | Scp1 confirm 62.6 | Scp-1 MG ctr inactive | Scp-1 Tm shift 10.0 | DNMT1 confirm inactive | Beacon interf inactive
Cc1ccc(C(=O)O)cc1-c1ccc(C=C2C(=O)c3ccccc3C2=O)o1	Scp-1 inhibitor 79, DNMT1 block 73, STEP inh 42 | Scp1 confirm 47 | Scp-1 MG ctr inactive | Scp-1 Tm shift 12 | DNMT1 confirm inactive | Beacon interf inactive
O=C(COC(=O)c1ccccc1Nc1cccc(C(F)(F)F)c1)NCc1ccco1	Scp-1 inhibitor 77, DNMT1 block 91 | Scp1 confirm 53 | Scp-1 MG ctr inactive | Scp-1 Tm shift 5.3 | DNMT1 confirm inactive | Beacon interf inactive
NS(=O)(=O)c1ccc(NC(=O)/C=C/c2ccco2)cc1	Scp-1 inhibitor 68, DNMT1 block 62 | Scp1 confirm 64 | Scp-1 MG ctr inactive | Scp-1 Tm shift inactive | DNMT1 confirm inactive | Beacon interf inactive
C=C(C)C(=O)Nc1cccc(C2=NOC3(C2)C[C@@H](C(N)=O)N(C(=O)CC(c2ccccc2)c2ccccc2)C3)c1 (some centres undefined)	Scp-1 inhibitor 62.5, SUMO1 PPI mod 77.3, DNMT1 block 101.4 | Scp1 confirm 56.8 | Scp-1 MG ctr inactive | Scp-1 Tm shift inactive | DNMT1 confirm inactive | Beacon interf inactive
Cc1ccc(C(=O)Oc2ccc(C(=O)COC(=O)C3CC(=O)N(Cc4ccco4)C3)cc2)cc1 (centres undefined)	Scp-1 inhibitor 60, DNMT1 block 66 | Scp1 confirm 48 | Scp-1 MG ctr inactive | Scp-1 Tm shift inactive | DNMT1 confirm inactive | Beacon interf inactive
O=C(CSc1nc2cc(Cl)ccc2s1)NC(=O)NCc1ccco1	Scp-1 inhibitor 80, DNMT1 block 54 | Scp1 confirm 53 | Scp-1 MG ctr inactive | Scp-1 Tm shift inactive | DNMT1 confirm inactive | Beacon interf inactive
Cc1ccc(C(=O)OCC(=O)c2ccc(CC(=O)N3CCOCC3)s2)c(C)c1	Scp-1 inhibitor 72, DNMT1 block 55 | Scp1 confirm 78 | Scp-1 MG ctr inactive | Scp-1 Tm shift 6.7 | DNMT1 confirm inactive | Beacon interf inactive
NS(=O)(=O)c1ccc(NC(=O)C2Cc3ccccc3CN2C(=O)c2ccco2)cc1 (centres undefined)	Scp-1 inhibitor 61, DNMT1 block 59 | Scp1 confirm 66 | Scp-1 MG ctr inactive | Scp-1 Tm shift 7.9 | DNMT1 confirm inactive | Beacon interf inactive
O=C(OCc1cc(=O)n2c(n1)sc1ccccc12)c1ccc2c(=O)n3c(nc2c1)CCC3	Scp-1 inhibitor 72, DNMT1 block 102 | Scp1 confirm 53 | Scp-1 MG ctr inactive | Scp-1 Tm shift inactive | DNMT1 confirm inactive | Beacon interf inactive
Oc1ccc(N=Nc2c(O)ccc3ccccc23)cc1	none
COc1ccc(NC(=O)c2c3c(nc4ccccc24)CCC3)cc1S(=O)(=O)N1CCOCC1	Scp-1 inhibitor 80.8, DNMT1 block 85.8 | Scp1 confirm 58.5 | Scp-1 MG ctr inactive | Scp-1 Tm shift 10.6 | DNMT1 confirm inactive | Beacon interf inactive
CCC(C)Oc1cccc(OCCCCN2C(=O)NC(C)(C)C2=O)c1 (centres undefined)	none
C=C(C)C(=O)Nc1cccc(C2=NOC3(C2)C[C@@H](C(N)=O)N(C(=O)/C(C)=C/C)C3)c1 (some centres undefined)	Scp-1 inhibitor 99.4, SUMO1 PPI mod 98.2, DNMT1 block 109.7 | Scp1 confirm 68.5 | Scp-1 MG ctr inactive | Scp-1 Tm shift inactive | DNMT1 interf DR inactive | DNMT1 confirm 101.5 | Beacon interf inactive
C=C(C)C(=O)Nc1cccc(C2=NOC3(C2)C[C@H](C(N)=O)N(C(=O)COc2ccc(Cl)cc2)C3)c1 (some centres undefined)	Scp-1 inhibitor 72.1, SUMO1 PPI mod 103.6, DNMT1 block 98.2 | Scp1 confirm 75.2 | Scp-1 MG ctr inactive | Scp-1 Tm shift inactive | DNMT1 interf DR inactive | DNMT1 confirm 63.6 | Beacon interf inactive
CN(CC(=O)NCCc1ccc(S(N)(=O)=O)cc1)Cc1ccc(Cl)cc1Cl	none
